According to ChEMBL document CHEMBL4364238, “Discovery of BNC375, a Potent, Selective, and Orally Available Type I Positive Allosteric Modulator of α7 nAChRs” (ACS Med Chem Lett, 2019):
pEC50: −log10 of the molar value. Converted amounts (≈) assume the structure as drawn. Values belong to the compound of their own block, whether it stands above or below them. The source made the active and inactive calls. The rule behind the calls is not given here.

Key:
[1] = Oral bioavailability in Sprague-Dawley rat; assay type: ADME, organism-based; settings: in vivo
Mus musculus [2] = test: Reversal of scopolamine-induced memory impairment in mouse assessed as increase in spontaneous alteration at 3 mg/kg, po administered with compond and scopolamine at 60 mins and 30 mins respectively prior to test by T-maze test; assay type: functional; settings: read-out: INH
Outline: (§1)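 Mouse T-maze continuous alternation task with scopolamine-induced impairment of spontaneous alternation; compound given orally in saline-based vehicle with 25% Cremophor ELP over 0.003–10.0 mg/kg; group means compared by one-way ANOVA then Fisher's PLSD, p < 0.05 significant.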

Mus musculus [3] = test: Reversal of scopolamine-induced memory impairment in mouse assessed as increase in spontaneous alteration at 0.003 mg/kg, po administered with compond and scopolamine at 60 mins and 30 mins respectively prior to test by T-maze test; assay type: functional; outline: as §1
[4] = Stability in human liver microsomes assessed as hepatic extraction ratio at 1 uM measured for 45 mins by LC-MS/MS analysis; assay type: ADME, Microsome; settings: read-out: ERH
[5] = Dose normalized AUC (0 to infinity) in Sprague-Dawley rat at 4 mg/kg administered as single IV bolus dose; assay type: ADME, organism-based; settings: in vivo
Outline: (§2)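 Single IV bolus of 4.0 mg/kg in male Sprague–Dawley rats; dosing solution 1.1 mg/mL in saline-based vehicle with 0.1 M hydroxypropyl-β-cyclodextrin and 10% (v/v) DMSO; plasma pharmacokinetic parameters derived.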

Mus musculus [6] = test: Reversal of scopolamine-induced memory impairment in mouse assessed as increase in spontaneous alteration at 0.3 mg/kg, po administered with compond and scopolamine at 60 mins and 30 mins respectively prior to test by T-maze test; assay type: functional; outline: as §1
[7] = target: Neuronal acetylcholine receptor subunit alpha-7 (Rattus norvegicus, UniProt Q05941); test: Positive allosteric modulatory activity at rat alpha7 nAChR expressed in GH4C1 cells assessed as potentiation of acetylcholine response at -70 mV holding potential preincubated for 30 secs followed by co-application with acetylcholine by manual patch clamp assay; assay type: cell-based
Outline: (§3)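 Conventional manual patch-clamp with a fast-application system on stable GH4C1 cells expressing rat α7 nAChR; currents evoked by acetylcholine with and without test compound; peak-current change relative to acetylcholine alone gives potentiation (P₃ at 3 μM; concentration–response for EC₅₀ and Pmax).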

[8] = Stability in mouse liver microsomes assessed as hepatic extraction ratio at 1 uM measured for 45 mins by LC-MS/MS analysis; assay type: ADME, Microsome; settings: read-out: ERH
[9] = Half life in Sprague-Dawley rat plasma at 4 mg/kg administered as single IV bolus dose; assay type: ADME, organism-based; outline: as §2
[10] = Plasma clearance in Sprague-Dawley rat at 4 mg/kg administered as single IV bolus dose; assay type: ADME, organism-based; outline: as §2
[11] = target: Neuronal acetylcholine receptor subunit alpha-7 (Rattus norvegicus) (UniProt Q05941); test: (§4) Positive allosteric modulatory activity at rat alpha7 nAChR expressed in GH4C1 cells assessed as AUC of potentiation of peak current at -70 mV holding potential preincubated for 30 secs followed by co-application with acetylcholine by manual patch clamp assay relative to peak current potentiation; assay type: cell-based; outline: as §3
[12] = target: Neuronal acetylcholine receptor subunit alpha-7 (Rattus norvegicus) (UniProt Q05941); test: as §4, with “of acetylcholine response at 3 uM” for “of peak current”, “by automated” for “by manual”, “to potentiation of” for “to peak”, “current response” for “current potentiation”; assay type: cell-based
[13] = target: Neuronal acetylcholine receptor subunit alpha-7 (Rattus norvegicus) (UniProt Q05941); test: Positive allosteric modulatory activity at rat alpha7 nAChR expressed in GH4C1 cells assessed as potentiation of peak current at -70 mV holding potential preincubated for 30 secs followed by co-application with acetylcholine by manual patch clamp assay relative to acetylcholine-induced peak current; assay type: cell-based; outline: as §3
Mus musculus [14] = test: Reversal of scopolamine-induced memory impairment in mouse assessed as increase in spontaneous alteration at 0.03 mg/kg, po administered with compond and scopolamine at 60 mins and 30 mins respectively prior to test by T-maze test; assay type: functional; outline: as §1
[15] = target: Neuronal acetylcholine receptor subunit alpha-7 (Rattus norvegicus) (UniProt Q05941); test: Positive allosteric modulator activity at rat alpha7 nAChR expressed in GH4C1 cells assessed as potentiation of acetylcholine response at 3 uM at -70 mV holding potential preincubated for 30 secs followed by co-application with acetylcholine by automated patch clamp assay; assay type: cell-based
Outline: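 Automated planar patch clamp on stable GH4C1 (rat) cell lines expressing rat α7 nAChR; test compound at 3 μM with an EC₂₀ acetylcholine challenge; percent change in peak current versus acetylcholine alone taken as P₃.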

[16] = Volume of distribution at steady state in Sprague-Dawley rat at 4 mg/kg administered as single IV bolus dose; assay type: ADME, organism-based; settings: in vivo, read-out: Vdss; outline: as §2
[17] = Apparent permeability in human Caco2 cells; assay type: ADME, cell-based; settings: Caco-2
Mus musculus [18] = test: Reversal of scopolamine-induced memory impairment in mouse assessed as increase in spontaneous alteration at 1 mg/kg, po administered with compond and scopolamine at 60 mins and 30 mins respectively prior to test by T-maze test; assay type: functional; settings: read-out: INH; outline: as §1
Mus musculus [19] = test: Reversal of scopolamine-induced memory impairment in mouse assessed as percentage of increase in spontaneous alteration at 10 mg/kg, po administered with compond and scopolamine at 60 mins snd 30 mins respectively prior to test by T-maze test; assay type: functional; settings: read-out: INH; outline: as §1
[20] = Solubility of the compound at pH 6.5; assay type: physicochemical; settings: buffer
Mus musculus [21] = test: Reversal of scopolamine-induced memory impairment in mouse assessed as spontaneous alteration at 3 to 30 mg/kg, po administered with compond and scopolamine at 60 mins and 30 mins respectively prior to test by T-maze test; assay type: functional, organism-based
Outline: (§5)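 Mouse T-maze continuous alternation task; reversal of scopolamine-induced loss of spontaneous alternation after ip or oral doses of 3 and 30 mg/kg; significant doses reported.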

[22] = target: Neuronal acetylcholine receptor subunit alpha-7 (Rattus norvegicus) (UniProt Q05941); test: Positive allosteric modulatory activity at rat alpha7 nAChR expressed in GH4C1 cells assessed as potentiation of acetylcholine response at 3 uM at -70 mV holding potential preincubated for 30 secs followed by co-application with acetylcholine by manual patch clamp assay; assay type: cell-based; outline: as §3
[23] = Lipophilicity, log D of the compound at pH 7.4; assay type: physicochemical; settings: buffer
Mus musculus [24] = test: Reversal of scopolamine-induced memory impairment in mouse assessed as increase in spontaneous alteration at 3 to 30 mg/kg, ip administered with compond and scopolamine at 60 mins snd 30 mins respectively prior to test by T-maze test; assay type: functional, organism-based; outline: as §5
[25] = target: Neuronal acetylcholine receptor subunit alpha-7 (Rattus norvegicus) (UniProt Q05941); test: as §4, with “of acetylcholine response at 3 uM” for “of peak current”, “to potentiation of” for “to peak”, “current response” for “current potentiation”; assay type: cell-based; outline: as §3

Chain of Neuronal acetylcholine receptor subunit alpha-7 (Rattus norvegicus) (Q05941 whole entry): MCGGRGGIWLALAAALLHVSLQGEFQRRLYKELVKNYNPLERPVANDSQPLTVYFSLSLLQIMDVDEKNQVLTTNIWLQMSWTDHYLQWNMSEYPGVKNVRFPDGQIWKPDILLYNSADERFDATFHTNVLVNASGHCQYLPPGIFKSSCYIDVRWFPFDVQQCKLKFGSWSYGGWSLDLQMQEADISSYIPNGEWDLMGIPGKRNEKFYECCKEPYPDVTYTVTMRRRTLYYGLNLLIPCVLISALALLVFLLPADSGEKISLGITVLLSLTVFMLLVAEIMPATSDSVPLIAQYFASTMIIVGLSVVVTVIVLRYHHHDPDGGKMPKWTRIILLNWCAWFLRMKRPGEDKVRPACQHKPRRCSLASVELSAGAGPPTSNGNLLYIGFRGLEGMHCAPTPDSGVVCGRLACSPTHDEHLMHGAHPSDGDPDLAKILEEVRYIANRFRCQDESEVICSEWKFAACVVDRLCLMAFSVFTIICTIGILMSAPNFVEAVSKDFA
Chain of Neuronal acetylcholine receptor subunit alpha-7 (Q05941 whole entry): as above

Activity [15]: 420%
Structure (SMILES): Cc1cc(F)c(F)cc1NC[C@@H]1[C@@H](c2ccc(S(N)(=O)=O)cc2)C1(C)C
percent reversal of scopolamine-induced memory impairment at 3 mg/kg (Mus musculus [2]): 31%
percent reversal of scopolamine-induced memory impairment (increase in spontaneous alternation) at 1 mg/kg (Mus musculus [18]): 8%
percent increase in spontaneous alternation at 10 mg/kg (Mus musculus [19]): 15%

Activity [15]: Active
Structure (SMILES): CCOc1ccc(Cl)cc1NC(=O)C1C(c2ccc(S(N)(=O)=O)cc2)C1(C1CCCCC1)C1CCCCC1 (centres undefined)

Activity [15]: 8170%
Structure (SMILES): CC1(C)[C@@H](CNc2ccc(F)cc2OC(F)F)[C@@H]1c1ccc(S(N)(=O)=O)cc1
percent reversal of scopolamine-induced memory impairment at 3 mg/kg (Mus musculus [2]): 16%
percent reversal of scopolamine-induced memory impairment (increase in spontaneous alternation) at 1 mg/kg (Mus musculus [18]): 46%
percent increase in spontaneous alternation at 10 mg/kg (Mus musculus [19]): 51%

Activity [15]: 460%
Structure (SMILES): CC1(C)C(CNc2cccc(N3CCOCC3)c2)C1c1ccc(S(N)(=O)=O)cc1 (racemic)

Activity [15]: 17600%
Structure (SMILES): Cc1cc(F)ccc1NC[C@H]1[C@H](c2ccc(S(N)(=O)=O)cc2)C1(C)C

Activity [15]: 130%
Structure (SMILES): Cc1ncccc1NCC1C(c2ccc(S(N)(=O)=O)cc2)C1(C)C (racemic)

Activity [15]: 720%
Structure (SMILES): COc1ccc(Cl)cc1NCC1C(c2ccc(S(=O)(=O)NO)cc2)C1(C)C (racemic)

Activity [15]: 8170%
Structure (SMILES): COc1ccc(C(F)(F)F)cc1NCC1C(c2ccc(S(N)(=O)=O)cc2)C1(C)C (racemic)

Activity [15]: 3360%
Structure (SMILES): CC1(C)C(CNc2ccc(F)cc2OC(F)F)C1c1ccc(S(N)(=O)=O)cc1 (racemic)

Activity [15]: 2420%
Structure (SMILES): COc1ncccc1NCC1C(c2ccc(S(N)(=O)=O)cc2)C1(C)C (racemic)

More lines, now with the values behind:

Structure (SMILES): COc1ccc(Cl)cc1NC[C@H]1[C@H](c2ccc(S(N)(=O)=O)cc2)C1(C)C
bioavailability [1]: 77%
percent reversal of scopolamine-induced memory impairment at 3 mg/kg (Mus musculus [2]): 90%
inhibition in vivo at 0.003 mg/kg (Mus musculus [3]): -3%
hepatic extraction ratio at 0.75 h, 1 µM [4]: 0.59
AUC/dose [5]: 1 µM·h/mg
inhibition in vivo at 0.3 mg/kg (Mus musculus [6]): 65%
pEC50 [7]: 7.20
hepatic extraction ratio at 0.75 h, 1 µM [8]: 0.71
half-life [9]: 234 min
clearance [10]: 43 mL/min/kg
Ratio [11]: 25
Ratio [12]: 57
Emax [13]: 1630%
inhibition in vivo at 0.03 mg/kg (Mus musculus [14]): 11%
Activity [15]: 11800%
Vd [16]: 5.1 L/kg
Papp [17]: 14 ×10⁻⁶ cm/s

Structure (SMILES): COc1ccc(Cl)cc1NC(=O)C1C(c2ccc(S(N)(=O)=O)cc2)C12CCCC2 (racemic)
solubility [20]: 1.6 to 3.1 µg/mL (≈ 3.68 to 7.13 µM)
inhibition (Mus musculus [21]): inactive
Activity [22]: 360%
Activity [15]: 710%
logD [23]: 4.2
inhibition (Mus musculus [24]): Active
Ratio [25]: 5.6

Structure (SMILES): Cc1cc(F)c(F)cc1NC[C@H]1[C@H](c2ccc(S(N)(=O)=O)cc2)C1(C)C
percent reversal of scopolamine-induced memory impairment at 3 mg/kg (Mus musculus [2]): -15%
percent reversal of scopolamine-induced memory impairment (increase in spontaneous alternation) at 1 mg/kg (Mus musculus [18]): -13%
Activity [15]: 8930%
percent increase in spontaneous alternation at 10 mg/kg (Mus musculus [19]): -5%

Structure (SMILES): CC1(C)[C@H](CNc2ccc(F)cc2C(F)(F)F)[C@H]1c1ccc(S(N)(=O)=O)cc1
percent reversal of scopolamine-induced memory impairment at 3 mg/kg (Mus musculus [2]): 38%
percent reversal of scopolamine-induced memory impairment (increase in spontaneous alternation) at 1 mg/kg (Mus musculus [18]): -18%
Activity [15]: 410%
percent increase in spontaneous alternation at 10 mg/kg (Mus musculus [19]): -9%

Structure (SMILES): CC1(C)[C@H](CNc2ccc(F)cc2OC(F)F)[C@H]1c1ccc(S(N)(=O)=O)cc1
percent reversal of scopolamine-induced memory impairment at 3 mg/kg (Mus musculus [2]): 8%
percent reversal of scopolamine-induced memory impairment (increase in spontaneous alternation) at 1 mg/kg (Mus musculus [18]): 28%
Activity [15]: 170%
percent increase in spontaneous alternation at 10 mg/kg (Mus musculus [19]): 41%

Structure (SMILES): CC(C)(C)c1cc(NCC2C(c3ccc(S(N)(=O)=O)cc3)C2(C)C)no1 (racemic)
Activity [15]: < 100%

Structure (SMILES): COc1ccc(S(N)(=O)=O)cc1NCC1C(c2ccc(S(N)(=O)=O)cc2)C1(C)C (racemic)
Activity [15]: < 100%
